The results in this text go back to ChEMBL document CHEMBL3822375, “Preclinical Characterization of 3β-(N-Acetyl l-cysteine methyl ester)-2aβ,3-dihydrogaliellalactone (GPA512), a Prodrug of a Direct STAT3 Inhibitor for the Treatment of Prostate Cancer” (J Med Chem, 2016).

The subject of the first data set is Mus musculus. In words: AUC (0 to t) in mouse plasma assessed as galiellalactone level at 10 mg/kg, po by LC-MS/MS analysis. The data set is classed as ADME, organism-based. As to conditions: in vivo. The procedure, abridged: (§1)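 Single dose to mice; oral, iv or ip as listed, in 5% DMSO/50 mM citrate buffer pH 4.0 (dosing solutions 0.5, 2 or 5 mg/mL). Oral dosing at 20 mL/kg. Terminal blood under barbiturate anaesthesia at eight time-points to 8 h, n=3 mice per time-point, EDTA plasma. Acetonitrile precipitation with internal standard, LC-MS/MS against plasma calibration lines. Non-compartmental analysis on mean data, trapezoidal AUC.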
With `COC(=O)[C@H](CS[C@H]1C2C(=O)O[C@@H]3CC[C@H](C[C@@H]1C)[C@]23O)NC(=O)OC(C)(C)C` (stereo partly drawn), the AUCt was found to be 11 µg/mL/min.
Still for that read-out and setting: next, `COC(=O)[C@H](CS[C@H]1C2C(=O)O[C@@H]3CC[C@H](C[C@@H]1C)[C@]23O)NC(=O)c1ccccc1F` (stereo partly drawn): 7.8 µg/mL/min.
The same measure, in the same setting: with `COC(=O)[C@H](CS[C@H]1C2C(=O)O[C@@H]3CC[C@H](C[C@@H]1C)[C@]23O)NC(=O)[C@@H](N)C(C)C` (stereo partly drawn) the figure was 97 µg/mL/min.
Consider `CCOC(=O)[C@H](CS[C@H]1C2C(=O)O[C@@H]3CC[C@H](C[C@@H]1C)[C@]23O)NC(C)=O` (stereo partly drawn), for which the AUCt was 20 µg/mL/min.
On the same count and under the same terms, with `COC(=O)[C@H](CS[C@H]1C2C(=O)O[C@@H]3CC[C@H](C[C@@H]1C)[C@]23O)NC(=O)C(C)C` (stereo partly drawn) the figure was 15 µg/mL/min.
Same read-out and setting: next, `COC(=O)[C@H](CCS[C@H]1C2C(=O)O[C@@H]3CC[C@H](C[C@@H]1C)[C@]23O)NC(C)=O` (stereo partly drawn): 150 µg/mL/min.
Still for that read-out and setting: next, `C[C@H]1C[C@H]2CC[C@H]3OC(=O)C([C@@H]1Sc1ccccc1)[C@@]23O` (stereo partly drawn): 36 µg/mL/min.

For the next data set, the system named is Mus musculus. Nature of the data set: Cmax in mouse plasma assessed as galiellalactone level at 10 mg/kg, po by LC-MS/MS analysis. As to conditions: in vivo. The arrangement: dose 10 mg/kg, route oral. The data set is classed as ADME, organism-based. The procedure, abridged:
as §1
For the compound `COC(=O)[C@H](CS[C@H]1C2C(=O)O[C@@H]3CC[C@H](C[C@@H]1C)[C@]23O)NC(=O)OC(C)(C)C` (stereo partly drawn), the Cmax – broadly, the maximum level reached in the sampled fluid or tissue – was determined as 52 ng/mL.
With `COC(=O)[C@H](CS[C@H]1C2C(=O)O[C@@H]3CC[C@H](C[C@@H]1C)[C@]23O)NC(=O)c1ccccc1F` (stereo partly drawn), the Cmax is 57 ng/mL.
Still for that read-out and setting: next, `COC(=O)[C@H](CS[C@H]1C2C(=O)O[C@@H]3CC[C@H](C[C@@H]1C)[C@]23O)NC(=O)[C@@H](N)C(C)C` (stereo partly drawn): 949 ng/mL.
Same read-out and setting: next, `CCOC(=O)[C@H](CS[C@H]1C2C(=O)O[C@@H]3CC[C@H](C[C@@H]1C)[C@]23O)NC(C)=O` (stereo partly drawn): 263 ng/mL; `COC(=O)[C@H](CS[C@H]1C2C(=O)O[C@@H]3CC[C@H](C[C@@H]1C)[C@]23O)NC(=O)C(C)C` (stereo partly drawn): 303 ng/mL; `COC(=O)[C@H](CCS[C@H]1C2C(=O)O[C@@H]3CC[C@H](C[C@@H]1C)[C@]23O)NC(C)=O` (stereo partly drawn): 1102 ng/mL.
Still for that read-out and setting: with `C[C@H]1C[C@H]2CC[C@H]3OC(=O)C([C@@H]1Sc1ccccc1)[C@@]23O` (stereo partly drawn) the figure was 478 ng/mL.

System in the next data set: not listed separately
Nature of the data set: Chemical stability of the compound in phosphate buffer saline assessed as half life at 10 uM at pH 7.4 by LC-MS/MS analysis. The data set is classed as physicochemical. The note with it: phosphate buffered saline. The method, boiled down:
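Compound diluted from DMSO (or methanol) stock to 10 µM, 2% solvent final, n=2. Matrix was 0.1 M PBS pH 7.4, or […] HCl with 2 mg/mL NaCl adjusted to pH 1.2. Mixed on a shaker; sampled at nominal 5, 15, 30 and 60 min plus T=0. LC-MS/MS with internal standard; % remaining relative to T=0. Formation of parent also monitored.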
Consider `COC(=O)[C@H](CS[C@H]1C2C(=O)O[C@@H]3CC[C@H](C[C@@H]1C)[C@]23O)NC(=O)OC(C)(C)C` (stereo partly drawn), for which the half-life (usually the time needed for the level to fall by half in the phase considered) at 10 µM is over 150 min.
The same measure, in the same setting: next, `COC(=O)[C@H](CS[C@H]1C2C(=O)O[C@@H]3CC[C@H](C[C@@H]1C)[C@]23O)NC(=O)[C@@H](N)C(C)C` (stereo partly drawn): 66 min; `COC(=O)[C@H](CS[C@H]1C2C(=O)O[C@@H]3CC[C@H](C[C@@H]1C)[C@]23O)NC(=O)C(C)C` (stereo partly drawn): over 150 min.

A further data set concerns Mus musculus. In words: Apparent half life in mouse plasma assessed as galiellalactone level at 10 mg/kg, po by LC-MS/MS analysis. The data set is classed as ADME, organism-based. As to conditions: in vivo. The method, boiled down: as §1
Regarding `COC(=O)[C@H](CS[C@H]1C2C(=O)O[C@@H]3CC[C@H](C[C@@H]1C)[C@]23O)NC(=O)OC(C)(C)C` (stereo partly drawn), the “t1/2(app)” value is recorded as 348 min.
As for `COC(=O)[C@H](CS[C@H]1C2C(=O)O[C@@H]3CC[C@H](C[C@@H]1C)[C@]23O)NC(=O)c1ccccc1F` (stereo partly drawn), the “t1/2(app)” value turned out to be 189 min.
Consider `COC(=O)[C@H](CS[C@H]1C2C(=O)O[C@@H]3CC[C@H](C[C@@H]1C)[C@]23O)NC(=O)[C@@H](N)C(C)C` (stereo partly drawn), for which the “t1/2(app)” value was 129 min.
The same measure, in the same setting: next, `CCOC(=O)[C@H](CS[C@H]1C2C(=O)O[C@@H]3CC[C@H](C[C@@H]1C)[C@]23O)NC(C)=O` (stereo partly drawn): 65 min; `COC(=O)[C@H](CS[C@H]1C2C(=O)O[C@@H]3CC[C@H](C[C@@H]1C)[C@]23O)NC(=O)C(C)C` (stereo partly drawn): 254 min; `COC(=O)[C@H](CCS[C@H]1C2C(=O)O[C@@H]3CC[C@H](C[C@@H]1C)[C@]23O)NC(C)=O` (stereo partly drawn): 108 min.
Same read-out and setting: next, `C[C@H]1C[C@H]2CC[C@H]3OC(=O)C([C@@H]1Sc1ccccc1)[C@@]23O` (stereo partly drawn): 190 min.

The test system of another data set is Mus musculus. In words: AUC (0 to infinity) in mouse plasma assessed as galiellalactone level at 10 mg/kg, po by LC-MS/MS analysis. The data set is classed as ADME, organism-based. Further details: dose 10 mg/kg, route oral, time infinity. The note with it: in vivo. The method, boiled down:
as §1
As for `COC(=O)[C@H](CS[C@H]1C2C(=O)O[C@@H]3CC[C@H](C[C@@H]1C)[C@]23O)NC(=O)OC(C)(C)C` (stereo partly drawn), the AUC came to 17 µg/mL/min.
Still for that read-out and setting: next, `COC(=O)[C@H](CS[C@H]1C2C(=O)O[C@@H]3CC[C@H](C[C@@H]1C)[C@]23O)NC(=O)c1ccccc1F` (stereo partly drawn): 11 µg/mL/min; `COC(=O)[C@H](CS[C@H]1C2C(=O)O[C@@H]3CC[C@H](C[C@@H]1C)[C@]23O)NC(=O)[C@@H](N)C(C)C` (stereo partly drawn): 101 µg/mL/min; `CCOC(=O)[C@H](CS[C@H]1C2C(=O)O[C@@H]3CC[C@H](C[C@@H]1C)[C@]23O)NC(C)=O` (stereo partly drawn): 22 µg/mL/min.
The same measure, in the same setting: next, `COC(=O)[C@H](CS[C@H]1C2C(=O)O[C@@H]3CC[C@H](C[C@@H]1C)[C@]23O)NC(=O)C(C)C` (stereo partly drawn): 21 µg/mL/min.
Same read-out and setting: next, `COC(=O)[C@H](CCS[C@H]1C2C(=O)O[C@@H]3CC[C@H](C[C@@H]1C)[C@]23O)NC(C)=O` (stereo partly drawn): 155 µg/mL/min; `C[C@H]1C[C@H]2CC[C@H]3OC(=O)C([C@@H]1Sc1ccccc1)[C@@]23O` (stereo partly drawn): 41 µg/mL/min.

The next data set relates to Mus musculus. Nature of the data set: Tmax in mouse plasma assessed as galiellalactone level at 10 mg/kg, po by LC-MS/MS analysis. As to conditions: in vivo. The data set is classed as ADME, organism-based.
Take `COC(=O)[C@H](CS[C@H]1C2C(=O)O[C@@H]3CC[C@H](C[C@@H]1C)[C@]23O)NC(=O)OC(C)(C)C` (stereo partly drawn): the Tmax (in general, the time from dosing to the highest level) is 15 min.
Still for that read-out and setting: next, `COC(=O)[C@H](CS[C@H]1C2C(=O)O[C@@H]3CC[C@H](C[C@@H]1C)[C@]23O)NC(=O)c1ccccc1F` (stereo partly drawn): 15 min; `COC(=O)[C@H](CS[C@H]1C2C(=O)O[C@@H]3CC[C@H](C[C@@H]1C)[C@]23O)NC(=O)[C@@H](N)C(C)C` (stereo partly drawn): 30 min.
The same measure, in the same setting: with `CCOC(=O)[C@H](CS[C@H]1C2C(=O)O[C@@H]3CC[C@H](C[C@@H]1C)[C@]23O)NC(C)=O` (stereo partly drawn) the figure was 30 min; with `COC(=O)[C@H](CS[C@H]1C2C(=O)O[C@@H]3CC[C@H](C[C@@H]1C)[C@]23O)NC(=O)C(C)C` (stereo partly drawn), 30 min.
On the same count and under the same terms, next, `COC(=O)[C@H](CCS[C@H]1C2C(=O)O[C@@H]3CC[C@H](C[C@@H]1C)[C@]23O)NC(C)=O` (stereo partly drawn): 15 min; `C[C@H]1C[C@H]2CC[C@H]3OC(=O)C([C@@H]1Sc1ccccc1)[C@@]23O` (stereo partly drawn): 15 min.
